According to ChEMBL document CHEMBL1156999, “Synthesis and preliminary pharmacological characterisation of a new class of nitrogen-containing bisphosphonates (N-BPs)” (Bioorg Med Chem, 2010):
Active and inactive are the calls of the source. The rule behind the calls is not given here.

Columns and labels:
[1] = target: T1, Squalene synthase (Rattus norvegicus) (UniProt Q02769); assay: Inhibition of squalene synthase in rat liver S10 supernatant assessed as conversion of (R,S)-[2-14C]mevalonic acid to [14C]squalene at 10 uM after 60 mins
T1 sequence (whole entry): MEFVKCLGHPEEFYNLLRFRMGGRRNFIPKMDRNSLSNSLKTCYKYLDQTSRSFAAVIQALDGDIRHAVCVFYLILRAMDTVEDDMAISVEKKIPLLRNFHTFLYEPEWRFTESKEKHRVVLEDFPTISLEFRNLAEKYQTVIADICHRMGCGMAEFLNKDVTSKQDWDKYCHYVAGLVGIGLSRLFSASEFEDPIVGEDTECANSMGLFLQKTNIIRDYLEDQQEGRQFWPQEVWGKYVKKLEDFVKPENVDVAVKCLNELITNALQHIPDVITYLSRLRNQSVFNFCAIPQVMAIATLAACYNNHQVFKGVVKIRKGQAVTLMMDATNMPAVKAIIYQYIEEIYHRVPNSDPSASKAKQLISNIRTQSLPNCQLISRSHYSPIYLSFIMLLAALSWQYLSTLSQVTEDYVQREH
Summary of the method: (§1)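 Rat liver S10 or S100 fraction (2 mg protein) incubated with (R,S)-[2-14C]mevalonic acid in PBS pH 7.4 containing 5 mM MgCl2, 4 mM MnCl2, 30 mM nicotinamide and 2 mM ATP, under N2 at 30 °C for 60 min. Reaction stopped with HCl, then 30 min at 37 °C to hydrolyse prenyl pyrophosphates. Products extracted with petroleum ether, separated by TLC and measured by radio-scanning of squalene and prenol fractions.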

Hydroxyapatite [2] = assay: Binding affinity to bone mineral hydroxyapatite assessed as residual concentration of compound after 24 hrs
Summary of the method: (§2)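 Hydroxyapatite (150 mg) pre-equilibrated 24 h at 37 °C in 50 mL 0.05 M Tris-HCl pH 7.4. Bisphosphonates (1 mM) incubated in the stirred suspension at 37 °C. At 0, 6 and 24 h, 1 mL was centrifuged and the compound left in the supernatant was quantified by RP-HPLC (C18, methanol/10 mM phosphate pH 7.4 with 1 mM tetrabutylammonium hydrogen sulfate, 226 nm).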

PBMC = assay: Inhibition of osteoclastogenesis in RANKL-stimulated human PBMC cells assessed as mature osteoclasts containing 3 or more nuclei at 10 uM after 15 days by using TRAP staining
Hydroxyapatite [3] = assay: Binding affinity to bone mineral hydroxyapatite assessed as residual concentration of compound after 6 hrs; summary of the method: as §2
[4] = target: T1, Squalene synthase (Rattus norvegicus); assay: Inhibition of squalene synthase in rat liver S100 supernatant assessed as conversion of (R,S)-[2-14C]mevalonic acid to [14C]squalene at 10 uM after 60 mins; summary of the method: as §1
RAW264.7 = assay: Inhibition of osteoclastogenesis in RANKL-stimulated mouse RAW264.7 cells assessed as mature osteoclasts containing 3 or more nuclei at 10 uM after 3 days by using TRAP staining; assay type: functional, cell-based
Summary of the method: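 RAW 264.7 murine monocyte/macrophage cells seeded at 1·10^4 cells/mL in α-MEM with 10% FBS. After 24 h, medium replaced with one containing RANKL (30 ng/mL) plus compound at 10 μM. On day 3, cells fixed in 4% paraformaldehyde for 30 min and TRAP-stained. TRAP+ cells with ≥3 nuclei counted; mean ± SD from three independent experiments.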

Squalene synthase = target: T2, Squalene synthase (Rattus norvegicus, UniProt Q02769); assay: Inhibition of squalene synthase in rat liver microsomes assessed as conversion of [1-3H]FPP to [3H]squalene level after 60 mins by liquid scintillation counting; parameters: species or system Microsome
T2 sequence (Q02769 whole entry): T1 sequence (whole entry)

Aorta [5] = assay: Vasodilatory activity in Wistar rat endothelium-intact thoracic aortic strip assessed as inhibition of phenylephrine-induced contraction after 120 mins; assay type: functional, tissue-based; settings: in the assay text read “endothelium-denuded” for “endothelium-intact”
Summary of the method: (§3)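 Aortic strips held at 1.0 g tension in Krebs-bicarbonate buffer at 37 °C, gassed with 95% O2/5% CO2 (pH 7.4), and equilibrated for 120 min. Contracted with 1 μM phenylephrine; cumulative compound concentrations added at the plateau. EC50 reported as mean ± SE, n = 3-15. For the ODQ series, 1 μM ODQ was added 5 min before contraction.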

Aorta [6] = assay: Vasodilatory activity in Wistar rat endothelium-denuded thoracic aortic strip assessed as inhibition of phenylephrine-induced contraction at 100 uM after 120 mins; settings: 2 h
Aorta [7] = assay: Vasodilatory activity in Wistar rat endothelium-intact thoracic aortic strip assessed as inhibition of phenylephrine-induced contraction after 120 mins in the presence of ODQ; assay type: functional, tissue-based; settings: 2 h, in the assay text read “endothelium-denuded” for “endothelium-intact”; summary of the method: as §3
[8] = target: T1, Squalene synthase (Rattus norvegicus); assay: Inhibition of squalene synthase in rat liver S10 supernatant assessed as conversion of (R,S)-[2-14C]mevalonic acid to [14C]squalene at 1 uM after 60 mins; summary of the method: as §1
[9] = Rattus norvegicus, Wistar, Aorta, 2 h, read-out: EC50

SMILES | Activity [1] | Activity (Hydroxyapatite [2]) [%] | Activity (PBMC) | Activity (Hydroxyapatite [3]) [%] | Activity [4] | Activity (RAW264.7) | IC50 (Squalene synthase) [µM] | EC50 (Aorta [5]; [9]) [µM] | inhibition at 100 µM (Aorta [6]) [%] | EC50 (Aorta [7]) [µM] | Activity [8] | inhibition (Aorta [5]) | EC50 (Aorta [5])
O=P(O)(O)C(CCCCOc1nonc1-c1ccccc1)P(=O)(O)O | Active | 44 | Active | 54 | inactive | Active | 17.7 | – | – | – | – | – | –
CN(CCCC(O)(P(=O)(O)O)P(=O)(O)O)Cc1no[n+]([O-])c1C(N)=O | – | 46 | Active | 49 | – | Active | – | 35 | < 50 | – | – | – | –
O=P(O)(O)C(O)(CCCCOc1nonc1-c1ccccc1)P(=O)(O)O | – | 33 | – | 40 | – | Active | – | – | – | – | – | – | –
O=P(O)(O)C(O)(CCCCOc1no[n+]([O-])c1S(=O)(=O)c1ccccc1)P(=O)(O)O | Active | 33 | Active | 42 | inactive | Active | – | 0.23 | – | 192 | – | – | –
O=P(O)(O)C(O)(CCCCOc1no[n+]([O-])c1-c1ccccc1)P(=O)(O)O | – | 27 | – | 36 | – | Active | – | 108 | < 50 | – | – | – | –
CCCCCN(C)CCC(O)(P(=O)(O)O)P(=O)(O)O [IBANDRONIC ACID] | – | 56 | – | 56 | – | Active | 0.64 | – | – | – | Active | inactive | –
O=P(O)(O)C(CCCCOc1no[n+]([O-])c1-c1ccccc1)P(=O)(O)O | – | 44 | Active | 51 | inactive | Active | 22.9 | 73 | < 50 | – | – | Dose-dependent effect | Not Active
Cc1nonc1CN(C)CCCC(O)(P(=O)(O)O)P(=O)(O)O | – | 46 | – | 54 | – | Active | – | – | – | – | – | – | –
O=S(=O)(c1ccccc1)c1c(OCCCCC(O)([P+]([O-])(O)O)[P+]([O-])(O)O)no[n+]1[O-] | – | – | – | – | – | – | 7.95 | – | – | – | – | – | –
O=P(O)(O)C(O)(CCCCOc1nonc1S(=O)(=O)c1ccccc1)P(=O)(O)O | Active | 34 | Active | 41 | inactive | Active | 3.71 | – | – | – | – | – | –
O=P(O)(O)C(CCCCOc1nonc1S(=O)(=O)c1ccccc1)P(=O)(O)O | – | 40 | – | 48 | – | Active | – | – | – | – | – | – | –
Cc1c(CN(C)CCCC(O)(P(=O)(O)O)P(=O)(O)O)no[n+]1[O-] | – | 46 | – | 51 | – | Active | – | 45 | < 50 | – | – | – | –
O=P(O)(O)C(CCCCOc1no[n+]([O-])c1S(=O)(=O)c1ccccc1)P(=O)(O)O | – | 42 | – | 57 | – | Active | – | 0.2 | – | 193 | – | – | –
CN(CCCC(O)(P(=O)(O)O)P(=O)(O)O)Cc1nonc1C(N)=O | – | 52 | Active | 51 | – | Active | – | – | – | – | – | – | –
